Source: ChEMBL document CHEMBL1152607, “Tetraiodobenzimidazoles are potent inhibitors of protein kinase CK2” (Bioorg Med Chem, 2009)
Activity calls are given as the source filed them. The calls are words filed in the database; no cut-off is given here.

Legend:
[1] = Inhibition of rat liver Casein kinase 2
Method in brief: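 Ki from Lineweaver–Burk plots: peptide fixed, ATP increasing, with or without several inhibitor concentrations. Alternatively derived from IC50 via the Cheng–Prusoff relationship.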

[2] = (§1) Noncompetitive inhibition of rat liver Casein kinase 2 using 80 uM ATP and increasing phosphoacceptor substrate by Lineweaver-Burke plot
Rattus norvegicus = species: Rattus norvegicus; assay: as §1

Row | Compound | Ki [1] | further results
1 | S=c1[nH]c2c(Br)c(Br)c(Br)c(Br)c2[nH]1 | 200 nM | 
2 | NNC(=O)Cn1cnc2c(I)c(I)c(I)c(I)c21 | 160 nM | 
3 | Brc1nc2c(Br)c(Br)c(Br)c(Br)c2[nH]1 | 370 nM | 
4 | Clc1c(I)c(Cl)c2nc[nH]c2c1I | 590 nM | 
5 | NNC(=O)Cn1cnc2c(Br)c(Br)c(Br)c(Br)c21 | 1510 nM | 
6 | O=c1[nH]c2c(Br)c(Br)c(Br)c(Br)c2[nH]1 | 180 nM | 
7 | Cc1nc2c(I)c(Cl)c(Cl)c(I)c2[nH]1 | 330 nM | 
8 | Brc1c(Br)c(Br)c2[nH]cnc2c1Br | 300 nM | 
9 | O=C(O)Cn1cnc2c(Br)c(Br)c(Br)c(Br)c21 | 1340 nM | 
10 | FC(F)(F)c1nc2c(Br)c(Br)c(Br)c(Br)c2[nH]1 | 370 nM | 
11 | Clc1c(Cl)c(Cl)c2[nH]cnc2c1Cl |  | Ki [2]: 21000 nM
12 | NC(=O)Cn1cnc2c(Br)c(Br)c(Br)c(Br)c21 | 1450 nM | 
13 | CNC(=O)Cn1cnc2c(I)c(I)c(I)c(I)c21 | 180 nM | 
14 | CNC(=O)Cn1cnc2c(Br)c(Br)c(Br)c(Br)c21 | 1910 nM | 
15 | Clc1c(Cl)c(I)c2[nH]cnc2c1I | 460 nM | 
16 | Clc1nc2c(Br)c(Br)c(Br)c(Br)c2[nH]1 | 250 nM | 
17 | FC(F)(F)C(F)(F)c1nc2c(Br)c(Br)c(Br)c(Br)c2[nH]1 | 200 nM | 

More lines, main results first:

Row | Ki [1] | Compound | further results
18 | 160 nM | Clc1c(I)c(I)c2[nH]cnc2c1I | 
19 | 100 nM | Brc1c(I)c(I)c2[nH]cnc2c1I | 
20 | 120 nM | Clc1nc2c(I)c(I)c(I)c(I)c2[nH]1 | 
21 | 130 nM | NC(=O)Cn1cnc2c(I)c(I)c(I)c(I)c21 | 
22 | 140 nM | OCCNc1nc2c(Br)c(Br)c(Br)c(Br)c2[nH]1 | 
23 | 120 nM | FC(F)(F)c1nc2c(I)c(I)c(I)c(I)c2[nH]1 | 
24 | 75 nM | Brc1c(I)c(Br)c2nc[nH]c2c1I | 
25 | 27 nM | OCCNc1nc2c(I)c(I)c(I)c(I)c2[nH]1 | 
26 | 50 nM | S=c1[nH]c2c(I)c(I)c(I)c(I)c2[nH]1 | 
27 | 50 nM | O=c1[nH]c2c(I)c(I)c(I)c(I)c2[nH]1 | 
28 | 120 nM | O=C(O)CSc1nc2c(Br)c(Br)c(Br)c(Br)c2[nH]1 | 
29 | 70 nM | FC(F)(F)C(F)(F)c1nc2c(I)c(I)c(I)c(I)c2[nH]1 | 
30 | 140 nM | O=C(O)Cn1cnc2c(I)c(I)c(I)c(I)c21 | 
31 | 54 nM | O=C(O)CSc1nc2c(I)c(I)c(I)c(I)c2[nH]1 | 
32 | 24 nM | Cc1nc2c(I)c(I)c(I)c(I)c2[nH]1 | 
33 | 19 nM | CCc1nc2c(I)c(I)c(I)c(I)c2[nH]1 | 
34 | 23 nM | Ic1c(I)c(I)c2[nH]cnc2c1I | Activity (Rattus norvegicus): Active
35 | 90 nM | Brc1nc2c(I)c(I)c(I)c(I)c2[nH]1 | 
